Results reported in ChEMBL document CHEMBL1130236, “Design and synthesis of imidazoline derivatives active on glucose homeostasis in a rat model of type II diabetes. 1. Synthesis and biological activities of N-benzyl-N'-(arylalkyl)-2-(4',5'-dihydro-1'H-imidazol-2'-yl)piperazines ” (1997).

What was measured:
Rattus norvegicus [1] = assay: The glycemia values 30 minutes after glucose administration to streptozotocin rats; assay type: functional
Procedure, shortened: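 Male Wistar rats (3-month, ~250 g) made diabetic with streptozotocin 35 mg/kg iv in citrate buffer; used 2 weeks later if basal glycemia was 7–10 mM. Single ip dose of 100 µmol/kg (hydrochloride salt), then iv glucose 0.5 g/kg under pentobarbital. Plasma glucose was read by analyzer at 30 min and expressed as % variation versus untreated STZ rats.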

Rattus norvegicus [2] = assay: The incremental glycemia values after glucose administration (0.5 g/kg iv), to rats treated with streptozotocin (35 mg/kg iv); assay type: functional
Procedure, shortened: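 STZ (35 mg/kg iv) male Wistar rats were selected after 2 weeks with basal glycemia 7–10 mM and […]. They received 100 µmol/kg ip once before an iv glucose load. Tail blood was taken at 0, 5, 10, 15, 20 and 30 min. The glucose increment over baseline was integrated over 30 min and normalized as (treated−untreated STZ)/(untreated STZ−nondiabetic control)×100.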

Rattus norvegicus [3] = assay: The rate of glucose disappearance between 5 and 30 minutes after glucose administration; assay type: functional, organism-based
Procedure, shortened: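 In the intravenous glucose tolerance test (0.5 g/kg, saphenous vein, pentobarbital anesthesia), STZ-diabetic male Wistar rats had received a single 100 µmol/kg ip dose beforehand. Plasma glucose was sampled from the tail at 5–30 min. The glucose disappearance rate K was computed over 5–30 min and expressed as % variation versus untreated STZ rats.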

Rattus norvegicus [4] = assay: The incremental plasma insulin values over 30 minutes after glucose administration.; assay type: functional
Procedure, shortened: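 Moderately diabetic STZ Wistar rats were given 100 µmol/kg ip once, then 0.5 g/kg iv glucose under pentobarbital. Tail-vein plasma from 0–30 min was stored at −20 °C, and insulin was measured by radioimmunoassay (lower limit 19.5 pmol/L). The incremental insulin over baseline was integrated over 30 min and expressed as % variation versus untreated STZ rats.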

Row | Structure (SMILES) | G30 (Rattus norvegicus [1]) | Delta G (Rattus norvegicus [2]) | K (Rattus norvegicus [3]) | Delta I (Rattus norvegicus [4])
1 | c1ccc(C(CC2=NCCN2)c2ccccn2)cc1 (stereo not drawn) [MIDAGLIZOLE] | 121% | 32% | – | –
2 | CN1CCN(Cc2ccccc2C(F)(F)F)C(C2=NCCN2)C1 (stereo not drawn) | 64% | 94% | 63% | –
3 | CCCN1CCN(Cc2ccccc2Cl)C(C2=NCCN2)C1 (stereo not drawn) | 17% | 0% | 37% | 25%
4 | Clc1ccccc1CN1CCN(Cc2ccccc2Cl)C(C2=NCCN2)C1 (stereo not drawn) | 0% | 0% | 36% | –
5 | CC(C)N1CCN(Cc2ccccc2Cl)C(C2=NCCN2)C1 (stereo not drawn) | 83% | 84% | 44% | –
6 | CN1CCN(Cc2c(Cl)cccc2Cl)C(C2=NCCN2)C1 (stereo not drawn) | 59% | 103% | 107% | –
7 | COc1ccccc1CN1CCN(C)CC1C1=NCCN1 (stereo not drawn) | 56% | 47% | 39% | –
8 | COc1cccc(CN2CCN(C)CC2C2=NCCN2)c1OC (stereo not drawn) | 58% | 0% | 55% | 60%
9 | CCN1CCN(Cc2ccccc2Cl)C(C2=NCCN2)C1 (stereo not drawn) | 38% | 108% | 34% | –
10 | CN1CCN(Cc2ccc(Cl)cc2Cl)C(C2=NCCN2)C1 (stereo not drawn) | 112% | 105% | – | 221%
11 | c1ccc2c(c1)OCC(C1=NCCN1)O2 (stereo not drawn) [IDAZOXAN] | 48% | 8% | 79% | –
12 | CC(C)N1CCN(Cc2ccccc2Cl)CC1C1=NCCN1 (stereo not drawn) | 96% | 112% | 95% | –
13 | CCCN1CCN(Cc2ccc(Cl)cc2Cl)C(C2=NCCN2)C1 (stereo not drawn) | 80% | 24% | 104% | –
14 | CN1CCN(Cc2ccccc2Cl)C(C2=NCCN2)C1 (stereo not drawn) | 103% | 81% | 98% | 109%
15 | Clc1ccccc1CN1CCNCC1C1=NCCN1 (stereo not drawn) | 0% | 0% | 11% | –
16 | CN1CCN(Cc2ccc(Cl)c(Cl)c2)C(C2=NCCN2)C1 (stereo not drawn) | 47% | 36% | 42% | –

Row | Structure (SMILES) | G30 (Rattus norvegicus [1]) | Delta G (Rattus norvegicus [2]) | K (Rattus norvegicus [3]) | Delta I (Rattus norvegicus [4])
17 | c1ccc(CN2CCN(Cc3ccccc3)C(C3=NCCN3)C2)cc1 (stereo not drawn) | 33% | 0% | 43% | –
18 | Cc1ccccc1CN1CCN(C)CC1C1=NCCN1 (stereo not drawn) | 48% | 24% | 81% | –
19 | COc1cccc(CN2CCN(C)CC2C2=NCCN2)c1 (stereo not drawn) | 68% | 23% | 57% | 88%
20 | CN1CCN(Cc2cccc(Cl)c2Cl)C(C2=NCCN2)C1 (stereo not drawn) | 36% | 0% | 53% | –
21 | CN1CCN(Cc2ccc(Cl)cc2Cl)CC1C1=NCCN1 (stereo not drawn) | 102% | 34% | 152% | –
22 | CCN1CCN(Cc2ccccc2Cl)CC1C1=NCCN1 (stereo not drawn) | 50% | 70% | 106% | –
23 | CN1CCN(Cc2cccc(Cl)c2)C(C2=NCCN2)C1 (stereo not drawn) | 23% | 0% | 39% | –
24 | CN1CCN(Cc2cc(Cl)cc(Cl)c2)C(C2=NCCN2)C1 (stereo not drawn) | 70% | 0% | 117% | –
25 | CN1CCN(Cc2ccc(F)cc2F)C(C2=NCCN2)C1 (stereo not drawn) | 106% | 102% | 97% | –
26 | Clc1ccc(CN2CCN(Cc3ccc(Cl)cc3Cl)C(C3=NCCN3)C2)c(Cl)c1 (stereo not drawn) | 18% | 0% | 22% | –
27 | CN1CCN(Cc2ccccc2)C(C2=NCCN2)C1 (stereo not drawn) | 23% | 0% | 67% | 16%
28 | CN1CCN(Cc2ccc(Cl)cc2)C(C2=NCCN2)C1 (stereo not drawn) | 68% | 0% | 110% | –
29 | CN1CCN(Cc2ccccc2F)C(C2=NCCN2)C1 (stereo not drawn) | 52% | 72% | 108% | –
30 | CC(C)CN1CCN(Cc2ccc(Cl)cc2Cl)C(C2=NCCN2)C1 (stereo not drawn) | 95% | 110% | 119% | 623%
31 | CN1CCN(Cc2ccccc2Cl)CC1C1=NCCN1 (stereo not drawn) | 97% | 93% | 148% | –
